Data taken from ChEMBL document CHEMBL3352329, “Antifungal activity of resveratrol derivatives against Candida species” (2014).
In brackets after ≈: the same amount, converted by molar mass. Activity calls are given as the source filed them. No cut-off for these calls is given here.

Legend:
Candida dubliniensis = experiment: Antifungal activity against Candida dubliniensis ATCC MYA-646 assessed as growth inhibition after 48 hrs by broth microdilution method; assay type: functional; conditions: ATCC MYA-646, 48 h
Method in brief: (§1)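 CLSI broth microdilution with serial 2-fold dilutions in RPMI AutoMod medium. Inoculum from a 0.5 McFarland suspension (10^6 cfu/mL). Plates incubated 48 h at 32 °C, then OD read at 630 nm. MIC95 is the lowest concentration giving 95% growth inhibition versus untreated control. Mean of two independent experiments, each run in triplicate.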

Pichia kudriavzevii = experiment: Antifungal activity against Candida krusei ATCC 6258 assessed as growth inhibition after 48 hrs by broth microdilution method; assay type: functional; conditions: ATCC 6258, 48 h; method in brief: as §1
Nakaseomyces glabratus = experiment: Antifungal activity against Candida glabrata ATCC 90030 assessed as growth inhibition after 48 hrs by broth microdilution method; assay type: functional; conditions: ATCC 90030, 48 h; method in brief: as §1
Clavispora lusitaniae = experiment: Antifungal activity against Candida lusitaniae CBS 6936 assessed as growth inhibition after 48 hrs by broth microdilution method; assay type: functional; conditions: CBS 6936, 48 h; method in brief: as §1
Pichia norvegensis = experiment: Antifungal activity against Candida norvegensis clinical isolate assessed as growth inhibition after 48 hrs by broth microdilution method; assay type: functional; method in brief: as §1
Debaryomyces hansenii = experiment: Antifungal activity against Candida famata VKMY-9 assessed as growth inhibition after 48 hrs by broth microdilution method; assay type: functional; conditions: VKMY-9, 48 h; method in brief: as §1
Kluyveromyces marxianus = experiment: Antifungal activity against Candida kefyr clinical isolate assessed as growth inhibition after 48 hrs by broth microdilution method; assay type: functional; method in brief: as §1
[1] = system: Meyerozyma guilliermondii; experiment: Antifungal activity against Candida guilliermondii ATCC 6260 assessed as growth inhibition after 48 hrs by broth microdilution method; assay type: functional; conditions: ATCC 6260, 48 h; method in brief: as §1
Candida tropicalis [2] = experiment: Antifungal activity against Candida tropicalis ATCC MYA-3404/T1 assessed as growth inhibition after 48 hrs by broth microdilution method; assay type: functional; conditions: ATCC MYA-3404/T1, 48 h; method in brief: as §1
[Candida] inconspicua = Antifungal activity against Candida inconspicua clinical isolate assessed as growth inhibition after 48 hrs by broth microdilution method; assay type: functional; conditions: Pichia inconspicua; method in brief: as §1
Candida albicans [3] = experiment: Antifungal activity against Candida albicans SC5314 ATCC MYA-2876 assessed as growth inhibition after 48 hrs by broth microdilution method; assay type: functional; conditions: SC5314 ATCC MYA-2876, 48 h; method in brief: as §1
Candida parapsilosis = experiment: Antifungal activity against Candida parapsilosis ATCC 22019 assessed as growth inhibition after 48 hrs by broth microdilution method; assay type: functional; conditions: Lodderomyces parapsilosis, ATCC 22019, 48 h; method in brief: as §1
Candida tropicalis [4] = experiment: Antifungal activity against Candida tropicalis ATCC MYA-3404/T1 assessed as growth inhibition at 300 ug/ml after 48 hrs by broth microdilution method; assay type: functional, organism-based
Method in brief: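 Broth microdilution per CLSI, serial 2-fold dilutions in RPMI AutoMod medium; inoculum 0.5 McFarland (10^6 cfu/mL). Incubation 48 h at 32 °C, OD 630 nm read; activity judged against untreated control, MIC95 being lowest concentration giving 95% growth inhibition; 300 μg/mL highest concentration tested. Two independent experiments, each in triplicate; mean values.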

Candida albicans [5] = experiment: Antifungal activity against Candida albicans SC5314 ATCC MYA-2876 assessed as growth inhibition at 300 ug/ml after 48 hrs by broth microdilution method; assay type: functional, organism-based
Method in brief: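 Broth microdilution in RPMI AutoMod medium against SC5314, tested up to 300 μg/mL, the highest concentration used. Inoculum from a 0.5 McFarland suspension (10^6 cfu/mL). Incubated 48 h at 32 °C, growth read as OD at 630 nm. Activity judged as 95% growth inhibition versus control. Two independent experiments, each in triplicate.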

Candida albicans [6] = experiment: Antifungal activity against Candida albicans SC5314 ATCC MYA-2876 assessed as inhibition of hyphal formation at 14 ug/ml after 48 hrs by microscopy; assay type: functional, organism-based
Method in brief: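 Yeast-to-hyphae transition of SC5314 examined after 48 h at 32 °C in RPMI medium. Cells exposed to 7, 14 or 28 μg/mL alongside untreated control cells. Hyphal formation assessed by comparing cell morphology between treated and control cultures.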

Row | Compound | MIC95 (Candida dubliniensis) | MIC95 (Pichia kudriavzevii) | MIC95 (Nakaseomyces glabratus) | MIC95 (Clavispora lusitaniae) | MIC95 (Pichia norvegensis) | MIC95 (Debaryomyces hansenii) | MIC95 (Kluyveromyces marxianus) | MIC95 [1] | MIC95 ([Candida] inconspicua) | MIC95 (Candida albicans [3]) | MIC95 (Candida parapsilosis) | growth inhibition (GI) (Candida albicans [5]) | also measured
1 | COc1ccc(/C=C/c2cc(O)cc(OC)c2)cc1 | 18 µg/mL (≈ 70.2 µM) | 37 µg/mL (≈ 144 µM) | 37 µg/mL (≈ 144 µM) | 37 µg/mL (≈ 144 µM) | 37 µg/mL (≈ 144 µM) | 9 µg/mL (≈ 35.1 µM) | 18 µg/mL (≈ 70.2 µM) | 18 µg/mL (≈ 70.2 µM) | 37 µg/mL (≈ 144 µM) | 37 µg/mL (≈ 144 µM) | 18 µg/mL (≈ 70.2 µM) |  | MIC95 (Candida tropicalis [2]): 27 µg/mL (≈ 105 µM)
2 | COc1cc(O)cc(/C=C/c2ccc(O)cc2)c1 | 150 µg/mL (≈ 619 µM) | 300 µg/mL (≈ 1240 µM) | 300 µg/mL (≈ 1240 µM) | 300 µg/mL (≈ 1240 µM) | 300 µg/mL (≈ 1240 µM) | 18 µg/mL (≈ 74.3 µM) | 150 µg/mL (≈ 619 µM) | 150 µg/mL (≈ 619 µM) | 300 µg/mL (≈ 1240 µM) | 300 µg/mL (≈ 1240 µM) | 300 µg/mL (≈ 1240 µM) |  | growth inhibition (GI) (Candida tropicalis [4]): inactive
3 | CC(=O)Oc1cc(/C=C/c2ccc(O)cc2)cc(OC(C)=O)c1 |  |  |  |  |  |  |  |  |  |  |  | inactive | 
4 | CC(=O)Oc1cc(O)cc(/C=C/c2ccc(O)cc2)c1 |  |  |  |  |  |  |  |  |  |  |  | inactive | 
5 | CC(=O)Oc1ccc(/C=C/c2cc(O)cc(OC(C)=O)c2)cc1 |  |  |  |  |  |  |  |  |  |  |  | inactive | 
6 | CC(=O)Oc1ccc(/C=C/c2cc(OC(C)=O)cc(OC(C)=O)c2)cc1 |  |  |  |  |  |  |  |  |  |  |  | inactive | 
7 | CC(=O)Oc1ccc(/C=C/c2cc(OC(C)=O)cc3c2[C@H](c2cc(OC(C)=O)cc(OC(C)=O)c2)[C@@H](c2ccc(OC(C)=O)cc2)O3)cc1 |  |  |  |  |  |  |  |  |  |  |  | inactive | 
8 | COc1ccc(/C=C/c2cc(OC)cc(OC)c2)cc1 |  |  |  |  |  |  |  |  |  |  |  | inactive | 
9 | OC[C@H]1O[C@@H](Oc2cc(O)cc(/C=C/c3ccc(O)cc3)c2)[C@H](O)[C@@H](O)[C@@H]1O |  |  |  |  |  |  |  |  |  |  |  | inactive | 
10 | Oc1ccc(/C=C/c2cc(O)cc(O)c2)cc1 |  |  |  |  |  |  |  |  |  |  |  | inactive | 
11 | Oc1ccc([C@H]2c3c(O)cc(O)cc3[C@H]3c4c(cc(O)cc4[C@@H]2O)O[C@@H]3c2ccc(O)cc2)cc1 |  |  |  |  |  |  |  |  |  |  |  | inactive | 
12 | Oc1ccc([C@H]2Oc3ccc(/C=C/c4cc(O)cc5c4[C@@H](c4cc(O)cc(O)c4)[C@H](c4ccc(O)cc4)O5)cc3[C@@H]2c2cc(O)cc3c2[C@H](c2cc(O)cc(O)c2)[C@@H](c2ccc(O)cc2)O3)cc1 (mixture of isomers) | 150 µg/mL | 300 µg/mL | 300 µg/mL | 300 µg/mL | 300 µg/mL | 18 µg/mL | 150 µg/mL | 150 µg/mL | 300 µg/mL | 300 µg/mL | 300 µg/mL |  | growth inhibition (GI) (Candida tropicalis [4]): inactive
13 | COc1ccc(/C=C/c2cc(OC)cc3c2[C@H](c2cc(OC)cc(OC)c2)[C@@H](c2ccc(OC)cc2)O3)cc1 (relative stereo) |  |  |  |  |  |  |  |  |  |  |  | inactive | 
14 | Oc1ccc(/C=C/c2cc(O)cc3c2[C@H](c2cc(O)cc(O)c2)[C@@H](c2ccc(O)cc2)O3)cc1 (relative stereo) |  |  |  |  |  |  |  |  |  |  |  | inactive | 
15 | Nc1nc(=O)[nH]cc1F [FLUCYTOSINE] | 2 µg/mL (≈ 15.5 µM) | 4 µg/mL (≈ 31 µM) | 4 µg/mL (≈ 31 µM) | 2 µg/mL (≈ 15.5 µM) | 4 µg/mL (≈ 31 µM) | 2 µg/mL (≈ 15.5 µM) | 4 µg/mL (≈ 31 µM) | 2 µg/mL (≈ 15.5 µM) | 4 µg/mL (≈ 31 µM) | 2 µg/mL (≈ 15.5 µM) | 4 µg/mL (≈ 31 µM) |  | MIC95 (Candida tropicalis [2]): 4 µg/mL (≈ 31 µM)
16 | COc1cc(/C=C/c2ccc(O)cc2)cc(OC)c1 [PTEROSTILBENE] | 14 µg/mL (≈ 54.6 µM) | 28 µg/mL (≈ 109 µM) | 28 µg/mL (≈ 109 µM) | 28 µg/mL (≈ 109 µM) | 28 µg/mL (≈ 109 µM) | 7 µg/mL (≈ 27.3 µM) | 14 µg/mL (≈ 54.6 µM) | 7 µg/mL (≈ 27.3 µM) | 28 µg/mL (≈ 109 µM) | 28 µg/mL (≈ 109 µM) | 14 µg/mL (≈ 54.6 µM) |  | inhibition (Candida albicans [6]): Active; MIC95 (Candida tropicalis [2]): 28 µg/mL (≈ 109 µM)
17 | COc1ccc(/C=C/c2cc(O)cc(O)c2)cc1 [RESVERATROL 4'-METHYL ETHER] | 150 µg/mL (≈ 619 µM) | 150 µg/mL (≈ 619 µM) | 150 µg/mL (≈ 619 µM) | 300 µg/mL (≈ 1240 µM) | 75 µg/mL (≈ 310 µM) | 18 µg/mL (≈ 74.3 µM) | 150 µg/mL (≈ 619 µM) | 150 µg/mL (≈ 619 µM) | 300 µg/mL (≈ 1240 µM) | 150 µg/mL (≈ 619 µM) | 300 µg/mL (≈ 1240 µM) |  | MIC95 (Candida tropicalis [2]): 300 µg/mL (≈ 1240 µM)
